Values belong to the compound of their own block, whether it stands above or below them.
Legend:
Type in all cases: cell-based
S1P4 receptor = molecular target: T1, S1P4 receptor (Homo sapiens, UniProt O95977); assay: S1P4 functional antagonist assay; conditions: for fold less potent than the hit (1) at S1P4: versus hit compound 1
T1 sequence (O95977 1-384): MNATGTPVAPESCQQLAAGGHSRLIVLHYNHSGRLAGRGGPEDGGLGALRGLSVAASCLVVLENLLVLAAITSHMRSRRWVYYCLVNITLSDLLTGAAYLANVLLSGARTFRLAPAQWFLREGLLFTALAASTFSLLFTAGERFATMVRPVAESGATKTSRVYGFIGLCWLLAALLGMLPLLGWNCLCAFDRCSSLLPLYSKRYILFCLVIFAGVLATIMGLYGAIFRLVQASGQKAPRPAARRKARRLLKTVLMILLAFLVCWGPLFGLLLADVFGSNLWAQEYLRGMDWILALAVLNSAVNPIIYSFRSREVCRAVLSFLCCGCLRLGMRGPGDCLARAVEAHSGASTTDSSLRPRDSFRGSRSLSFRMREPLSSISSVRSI
Outline: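 U2OS cells co-express a beta-arrestin/TEV protease fusion protein and a beta-lactamase reporter gene under the control of a UAS response element. Beta-lactamase expression is read as FRET from a cleavable, fluorogenic, cell-permeable beta-lactamase substrate. The test compound's antagonism of the S1P4 receptor is reported as an IC50.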

S1P1 = S1P1 (Homo sapiens, UniProt P21453); assay: S1P selectivity counter screen, functional assay at S1P1
S1P2 = S1P2 (Homo sapiens, UniProt O95136); assay: S1P selectivity counter screen, functional assay at S1P2
S1P3 = S1P3 (Homo sapiens, UniProt Q99500); assay: S1P selectivity counter screen, functional assay at S1P3
S1P3, sequence (Q99500 whole entry, species assumed): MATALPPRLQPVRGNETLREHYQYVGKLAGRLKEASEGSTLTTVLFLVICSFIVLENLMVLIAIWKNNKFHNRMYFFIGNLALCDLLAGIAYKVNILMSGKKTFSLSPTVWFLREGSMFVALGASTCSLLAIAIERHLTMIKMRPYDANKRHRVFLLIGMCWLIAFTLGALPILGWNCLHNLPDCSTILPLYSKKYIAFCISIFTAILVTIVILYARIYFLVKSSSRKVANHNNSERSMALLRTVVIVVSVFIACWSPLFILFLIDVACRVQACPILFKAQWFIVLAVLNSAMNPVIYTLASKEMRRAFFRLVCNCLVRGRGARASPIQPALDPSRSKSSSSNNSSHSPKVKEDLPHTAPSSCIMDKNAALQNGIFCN

S1P1, sequence (P21453 whole entry, species assumed): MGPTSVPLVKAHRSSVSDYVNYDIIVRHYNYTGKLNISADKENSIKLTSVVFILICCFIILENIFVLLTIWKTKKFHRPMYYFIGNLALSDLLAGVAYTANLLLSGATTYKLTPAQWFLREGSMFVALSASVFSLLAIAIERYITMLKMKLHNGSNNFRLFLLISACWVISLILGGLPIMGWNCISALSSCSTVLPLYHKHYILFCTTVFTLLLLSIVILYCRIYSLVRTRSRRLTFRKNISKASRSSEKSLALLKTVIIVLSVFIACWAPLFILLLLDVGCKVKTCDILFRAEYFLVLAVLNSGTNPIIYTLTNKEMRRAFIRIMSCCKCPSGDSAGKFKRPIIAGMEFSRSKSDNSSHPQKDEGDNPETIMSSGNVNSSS
S1P2, sequence (O95136 whole entry, species assumed): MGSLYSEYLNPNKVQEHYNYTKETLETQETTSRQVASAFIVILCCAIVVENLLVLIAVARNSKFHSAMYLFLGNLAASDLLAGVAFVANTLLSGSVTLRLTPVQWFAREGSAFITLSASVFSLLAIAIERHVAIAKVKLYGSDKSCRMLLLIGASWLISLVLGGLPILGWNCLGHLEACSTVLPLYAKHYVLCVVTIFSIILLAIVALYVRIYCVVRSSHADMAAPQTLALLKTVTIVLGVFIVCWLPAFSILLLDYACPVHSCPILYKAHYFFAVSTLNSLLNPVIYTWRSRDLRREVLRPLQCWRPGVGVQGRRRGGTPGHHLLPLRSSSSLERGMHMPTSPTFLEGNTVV

- S1P4 activity in words (S1P4 receptor): inactive
SMILES: Cc1cccc(C)c1NC(=O)c1ccc(-c2c(C)cccc2C)o1 [9j]

- IC50 (S1P1): > 25 µM
- IC50 (S1P2): > 25 µM
- IC50 (S1P3): > 25 µM
SMILES: Cc1cccc(C)c1NC(=O)c1ccc(-c2cc(Cl)ccc2Cl)o1 [compound 1, 5-(2,5-dichlorophenyl)-N-(2,6-dimethylphenyl)furan-2-carboxamide]

- fold more potent than 9k at S1P4 (S1P4 receptor; versus 9k): 1.5 fold
SMILES: Cc1cscc1-c1ccc(C(=O)Nc2c(C)cccc2C)o1 [9l]

- fold less potent than the hit (1) at S1P4 (S1P4 receptor): 6 fold
SMILES: Cc1cccc(C)c1NC(=O)c1ccc(-c2cccc(Cl)c2)o1 [9b]

- fold less potent than the hit (1) at S1P4 (S1P4 receptor): 3 fold
SMILES: Cc1cccc(C)c1N(C)C(=O)c1ccc(-c2ccccc2Cl)o1 [9c]

- S1P4 activity in words (S1P4 receptor): suppressed completely the activity
SMILES: O=C(c1ccc(-c2cc(Cl)ccc2Cl)o1)N1CCc2ccccc21 [4j]

- fold less potent than mono-chlorinated 9c at S1P4 (S1P4 receptor; versus 9c): 7 fold
- fold less potent than the hit (1) at S1P4 (S1P4 receptor): 25 fold
SMILES: Cc1cccc(C)c1NC(=O)c1ccc(-c2ccc(Cl)cc2Cl)o1 [9a]

- fold less potent than the homolog 4q at S1P4 (S1P4 receptor; versus 4q): approximately 128 fold
SMILES: Cc1cc(C)c(N(C)C(=O)c2ccc(-c3cc(Cl)ccc3Cl)o2)c(C)c1 [4r]

- IC50 (S1P4 receptor): 0.036 µM
SMILES: Cc1cc(CO)cc(C)c1NC(=O)c1ccc(-c2cc(Cl)ccc2Cl)o1 [4t]
